# INS-1E rescue – preserves ATP levels in cytokine-treated INS-1E cells; INS-1E cytokine-induced death, ATP luminescence, 48 h; normalised: neutral wells 0, positive control 100; protection from cytokine-induced ATP loss, % at 10 µM; 20,000 tested, 0.1% active;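 active means mean replicate protection from cytokine-induced ATP loss at least 50% and at least 75% of replicates each reaching 50%; inconclusive means meets only one of the two criteria, mean or replicate share; inactive means fails both the mean and replicate share criteria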
#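 Material: INS-1E rat cells; Quantity: 8000 cells/well; Buffer or medium: phenol-red-free RPMI with 5% fetal bovine serum; Probe or stimulus: cytokine cocktail of IFN-γ, TNF-α and IL-1β; Compound dosing: single test concentration per compound, delivered by pin transfer; Incubation: 48 h co-treatment, 10 min post-lysis read; Signal: CellTiter-Glo luminescence.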
# T cruzi HTS – blocks T. cruzi growth inside host cells; intracellular Trypanosoma cruzi in host cells, plate reader; activity score (inhibition), % at 5.01 µM; 22,000 tested, 4.9% active; AID 651903; in the data active means activity score above about 55%; inconclusive means no clear call, values can overlap the other calls;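 further: parasites and compound incubated about four days before reading; 0% = median of neutral control wells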
# A1 apoptosis 2 – blocks A1, raising caspase activity | MEF A1-2A-BIM cells, caspase-Glo luminescence, 3 h; percent of clofoctol response, DMSO zero | caspase activation, % (test concentration not listed) | 24,000 tested, under 10 active | AID 2465; in the data active means caspase activation above about 5.9%; inconclusive means no clear call, values can overlap the other calls; inactive means below about 2.2%
#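 Material: mouse embryonic fibroblasts co-expressing A1 and BIM (A1-2A-BIM), primed for A1 dependence / Quantity: 2500 cells/well / Buffer or medium: RPMI-1640 growth medium with 10% FBS / Doses: 50 nL compound per well, pinned / Schedule: 3 h compound exposure at 37 °C / Signal: Caspase-Glo luminescence (DEVD substrate) / Measure: Caspase-3/7 activation, seen as rise in luminescence signal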
# Numbers without * were called inactive; u = inconclusive; x = not tested or not shown. This excerpt belongs to a sample that is enriched for hits.
SMILES,INS-1E rescue,T cruzi HTS,A1 apoptosis 2
C[C@@H]1CN([C@H](C)CO)C(=O)Cc2cc(NC(=O)Nc3cccc4ccccc34)ccc2O[C@@H]1CN(C)Cc1ccccc1,-19,68*,2
C[C@@H]1CN([C@H](C)CO)C(=O)Cc2cc(N(C)C)ccc2O[C@H]1CN(C)Cc1ccc(Oc2ccccc2)cc1,-27,57*,x
O=C(NO)c1cccc(C(=O)N/N=C/c2ccc[nH]2)c1,-5,6,x
C[C@@H]1CN([C@H](C)CO)C(=O)Cc2cc(NC(=O)Nc3cccc4ccccc34)ccc2O[C@H]1CN(C)Cc1ccc(Cl)c(Cl)c1,0,47,x
C[C@H]1CN([C@@H](C)CO)C(=O)Cc2cc(NC(=O)Nc3ccc(F)cc3)ccc2O[C@H]1CN(C)Cc1ccc(C(F)(F)F)cc1,-52,46,x
C[C@H](CO)N1C[C@H](C)[C@H](CN(C)Cc2ccc(-c3ccccc3)cc2)Oc2ccc(NC(=O)NC3CCCCC3)cc2CC1=O,-20,39,x
Cc1ccc(S(=O)(=O)Nc2ccc3c(c2)CC(=O)N([C@H](C)CO)C[C@@H](C)[C@@H](CN(C)C(=O)Nc2c(C)noc2C)O3)cc1,10,-41,0
O=C(NO)c1ccc(C(=O)N/N=C/c2ccc3ccccc3c2)cc1,3,-12,x
C=CCOC(=O)[C@H]1[C@@H]2C(=O)O[C@@H](c3ccccc3)[C@@H](c3ccccc3)N2[C@@H](c2ccc(OCCOC(=O)[C@@H]3C[C@@H]4C(=O)N5CCC[C@H]5C(=O)N4[C@@H]3c3cccc(OCCO)c3)cc2)[C@]12C(=O)Nc1ccc(I)cc12,x,x,1
C[C@@H]1CCCCO[C@H](CN(C)Cc2ccc(C(F)(F)F)cc2)[C@@H](C)CN([C@H](C)CO)C(=O)c2cc(NC(=O)Nc3ccccc3)ccc2O1,-22,67*,0
O=C(CCCCCC(=O)N/N=C/c1ccccc1O)NO,x,x,0
C[C@@H]1CN([C@H](C)CO)C(=O)Cc2cc(NC(=O)C3CCCCC3)ccc2O[C@@H]1CN(C)Cc1ccc(Cl)c(Cl)c1,-78,57*,x
C[C@@H]1CCCCO[C@@H](CN(C)Cc2ccncc2)[C@@H](C)CN([C@H](C)CO)C(=O)c2cc(NC(=O)Nc3ccc(C(F)(F)F)cc3)ccc2O1,-3,57*,x
C[C@@H]1CCCCO[C@H](CN(C)Cc2ccc(Cl)c(Cl)c2)[C@H](C)CN([C@@H](C)CO)C(=O)c2cc(NC(=O)Nc3ccc4c(c3)OCO4)ccc2O1,x,x,-2
C[C@@H]1CN([C@@H](C)CO)C(=O)c2cc(NS(=O)(=O)c3ccc(Cl)cc3)ccc2O[C@H]1CN(C)Cc1ccc(Cl)c(Cl)c1,-8,58*,1
C[C@@H]1CN([C@@H](C)CO)C(=O)Cc2cc(NC(=O)Nc3ccc(F)cc3)ccc2O[C@@H]1CN(C)Cc1ccc(C(F)(F)F)cc1,-32,80*,x
O=C(N/N=C/c1c(F)c(F)c(F)c(F)c1F)c1ccccc1O,-37,-11,-2
Cc1noc(C)c1S(=O)(=O)Nc1ccc2c(c1)C(=O)N([C@@H](C)CO)C[C@H](C)[C@@H](CN(C)Cc1ccc(C(F)(F)F)cc1)O2,-8,65*,x
COC(=O)[C@]1(Cc2ccccc2N=[N+]=[N-])N=C(c2ccc(OCCCO)cc2)O[C@@H]1c1ccccc1CN=[N+]=[N-],x,x,-1
N#Cc1ccc(/C=N/NC(=O)CCCCCCC(=O)NO)cc1,x,x,1
C[C@H](CO)N1C[C@H](C)[C@H](CN(C)Cc2ccc(Oc3ccccc3)cc2)Oc2ccc(NC(=O)C3CCCCC3)cc2C1=O,x,1,x
C[C@H](CO)N1C[C@H](C)[C@@H](CN(C)CC2CC2)OCCCC[C@H](C)Oc2ccc(NC(=O)Nc3cccc4ccccc34)cc2C1=O,x,x,1
C[C@H](CO)N1C[C@H](C)[C@@H](CN(C)CC2CCCCC2)Oc2ccc(NS(=O)(=O)c3ccc(Cl)cc3)cc2CC1=O,x,x,0
C[C@H](CO)N1C[C@H](C)[C@H](CN(C)Cc2ccc(C(F)(F)F)cc2)Oc2ccc(NC(=O)Nc3cccc4ccccc34)cc2C1=O,x,49,1
O=C(N/N=C/c1ccc2c(c1)CCO2)c1ccccc1O,-30,-6,-5
C[C@@H]1CN([C@H](C)CO)C(=O)Cc2cc(NC(=O)Nc3ccc4c(c3)OCO4)ccc2O[C@@H]1CN(C)Cc1ccc(-c2ccccc2)cc1,-29,62*,0
C[C@@H]1CN([C@H](C)CO)C(=O)Cc2cc(NS(=O)(=O)c3ccccc3)ccc2O[C@@H]1CN(C)C(=O)Nc1ccc2c(c1)OCO2,3,5,-1

# Compound activity (PubChem BioAssay)
